Measurements pooled from the literature.
CDK9 with cyclin T1: Cyclin-dependent kinase 9, with cyclin T1 (CDK9, Homo sapiens, UniProt P50750)
CDK9: Cyclin-dependent kinase 9 (CDK9, Homo sapiens, UniProt P50750)
CDK9 with cyclin K: Cyclin-dependent kinase 9, with cyclin K (CDK9, Homo sapiens, UniProt P50750)

CNC(=O)c1cc(Oc2ccc(NC(=O)Nc3ccc(Cl)c(C(F)(F)F)c3)cc2)ccn1  inhibition (CDK9 with cyclin T1; enzyme activity; inhibitor; 10 µM): -6%
CC(C)(C)c1nc(-c2cccc(NS(=O)(=O)c3c(F)cccc3F)c2F)c(-c2ccnc(N)n2)s1  remaining activity (CDK9 with cyclin T1; enzyme activity; inhibitor; radiometric; 1 µM): 106%
CCN(CC)CCNC(=O)c1c(C)[nH]c(/C=C2\C(=O)Nc3ccc(F)cc32)c1C  inhibition (CDK9 with cyclin T1; enzyme activity; inhibitor; 10 µM): 37%
CNC(=O)c1ccc(Nc2ncc(C(F)(F)F)c(NCc3nccnc3N(C)S(C)(=O)=O)n2)cc1  remaining binding (CDK9; cell-free assay; competition with immobilised ligand; 0.1 µM): 86%
O=C(CSc1nc2nccnc2c(=O)n1CCc1ccccc1)Nc1nccs1  inhibition (CDK9 with cyclin K; enzyme activity; inhibitor; 10 µM): -8%
CO[C@@H](C)c1c(Nc2ccc([C@H](N(C)C(=O)C3CCS(=O)(=O)CC3)C(F)(F)F)cc2)cnc2cc(Cl)nn12  remaining binding (CDK9; cell-free assay; competition with immobilised ligand; 1 µM): 85%
CCCS(=O)(=O)Nc1ccc(F)c(C(=O)c2c[nH]c3ncc(-c4ccc(Cl)cc4)cc23)c1F  inhibition (CDK9 with cyclin T1; enzyme activity; inhibitor; 1 µM): < 10%
CN(C)C1CCN(CC#Cc2nn(C3CCCC3)c3nc(NCc4ccccc4)ncc23)C1 (stereo not shown)  inhibition (CDK9 with cyclin T1; enzyme activity; inhibitor; FRET; 1 µM): 1%
CC(=O)N1CCC(c2ccc(C(=O)NC(=N)N)cc2C(F)(F)F)CC1  remaining binding (CDK9; cell-free assay; competition with immobilised ligand; 1 µM): 100%
Cc1ccc(NC(=O)c2ccc(CN3CCN(C)CC3)cc2)cc1Nc1nc(-c2cccnc2)cs1  remaining signal (CDK9 with cyclin T1; cell-free assay; 0.5 µM): 99.2%
CC(C)(C)c1nc2c(s1)c1nc(N)ncc1c1ccc(NS(=O)(=O)c3c(F)cccc3F)c(F)c12  remaining activity (CDK9 with cyclin K; enzyme activity; inhibitor; radiometric; 1 µM): 93%
O=C1CCc2cc(Nc3cc(OC4CCOCC4)c([N+](=O)[O-])cc3Cl)ccc2N1  remaining binding (CDK9; cell-free assay; competition with immobilised ligand; 1 µM): 97%
CCN(CC)c1ccc(C2=NNC(=O)CC2C)cc1[N+](=O)[O-] (stereo not shown)  remaining activity (CDK9 with cyclin T1; enzyme activity; inhibitor; 10 µM): 105%
O=C1NC(=O)c2cc(Nc3ccc(F)cc3)c(Nc3ccc(F)cc3)cc21  remaining signal (CDK9 with cyclin T1; cell-free assay; 0.5 µM): 95.4%
CN(C)CC#Cc1ccc(OCCCc2sc(N3CCc4cccc(C(=O)Nc5nc6ccccc6s5)c4C3)nc2C(=O)O)c(F)c1  remaining binding (CDK9; cell-free assay; competition with immobilised ligand; 1 µM): 94%
Cc1ccc(C(=O)Nc2ccc(CN3CCN(C)CC3)c(C(F)(F)F)c2)cc1C#Cc1cnc2cccnn12  remaining activity (CDK9; enzyme activity; inhibitor; 23.5 nM): 96%
Cc1cnc(NC2CCOCC2)nc1-n1cnc(C(=O)NC(CN)c2cc(F)cc(Cl)c2)c1 (stereo not shown)  remaining activity (CDK9 with cyclin T1; enzyme activity; inhibitor; radiometric; 1 µM): 46%
COc1cc(Cl)c(C(=O)N[C@@H](CN[C@H]2CC[C@@H](N)CC2)Cc2ccc(C#N)cc2)cc1-c1ccc(CN[C@H](C)c2ccc(C)cc2)o1  remaining activity (CDK9 with cyclin T1; enzyme activity; inhibitor; 1 µM): 99%
N#CCCc1ccc2c(c1)-c1[nH]c3ccc([N+](=O)[O-])cc3c1CC(=O)N2  remaining signal (CDK9 with cyclin K; cell-free assay; 0.5 µM): 23.7%
CCc1ccccc1C(=O)Nc1n[nH]c2c(C)c(F)c(C3C(C#N)=C(C)N(C)C(C)=C3C#N)cc12  remaining binding (CDK9; cell-free assay; competition with immobilised ligand; 1 µM): 94%
Cn1cncc1C1=CN(c2ncnc3[nH]cnc23)CCS1  inhibition (CDK9; enzyme activity; inhibitor; radiometric; 50 nM): 12.4%
Cc1ccc(C(=O)NCc2ccsc2)cc1C#Cc1cn(C(C)C)c2ncnc(N)c12  activity vs control (CDK9 with cyclin T1; enzyme activity; inhibitor; 1 µM): 93%
COc1cccc2c(NCc3ccccc3)nc(-n3c(N)nc4ccccc43)nc12  inhibition (CDK9; target engagement in cells; inhibitor; chemoproteomics; 20 mM): -14.5%
COc1cc(-c2cc(-c3ccc(N4CCNCC4)cc3)cnc2C)cc(OC)c1OC  inhibition (CDK9 with cyclin T1; enzyme activity; inhibitor; 0.1 µM): 3%
Nc1ncnc2occ(-c3ccc(NC(=O)Nc4cc(C(F)(F)F)ccc4F)cc3)c12  remaining signal (CDK9; cell-free assay; inhibitor; 20 µM): 0.15%
O=C1Nc2ccc(Cl)cc2C1=Cc1cc(Cl)c(O)c(Cl)c1  remaining signal (CDK9 with cyclin T1; cell-free assay; 0.5 µM): 95.2%
Cc1cc(NC(=O)c2cccc3cc(-c4cccc5[nH]nc(N)c45)ccc23)ccc1F  activity vs control (CDK9 with cyclin T1; enzyme activity; inhibitor; 0.1 µM): 106%
CCCCN(CCCC)C(=O)CN1C[C@@H](c2cc(OC)c3c(c2)OCO3)[C@H](C(=O)O)[C@H]1CC(C)(C)CCC  remaining binding (CDK9; cell-free assay; competition with immobilised ligand; 1 µM): 100%
Cc1ccc(Nc2nccc(N(C)c3ccc4c(C)n(C)nc4c3)n2)cc1S(N)(=O)=O  remaining activity (CDK9 with cyclin T1; enzyme activity; inhibitor; 0.5 µM): 91.5%
Cc1cc(-n2nc(Cc3cc(F)cc(C(F)(F)F)c3)nc2C)ccc1C(N)=O  remaining binding (CDK9; cell-free assay; competition with immobilised ligand; 1 µM): 100%
CS(=O)(=O)CCNCc1ccc(-c2ccc3ncnc(Nc4ccc(OCc5cccc(F)c5)c(Cl)c4)c3c2)o1  remaining signal (CDK9 with cyclin K; cell-free assay; 0.5 µM): 103%
